# Experimental data reported in ChEMBL document CHEMBL1137333, “Synthesis, radiosynthesis, and biological evaluation of carbon-11 labeled 2beta-carbomethoxy-3beta-(3'-((Z)-2-haloethenyl)phenyl)nortropanes: candidate radioligands for in vivo imaging of the serotonin transporter with positron emission tomography” (J Med Chem, 2006).
# Assays:
# Cynomolgus monkey [1] = test: Uptake in anesthetized cynomolgus monkey frontal after 65.0 mins; type: ADME, organism-based, Frontal cortex; conditions: in vivo
# Summary of the method: (§1)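 Baseline microPET scan (P4 scanner) of anesthetized cynomolgus monkeys after injection of the carbon-11 labelled nortropane tracer. Two baseline studies were run per tracer. Radioactivity was followed over time in regional brain time-activity curves.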
# Cynomolgus monkey [2] = test: Uptake in anesthetized cynomolgus monkey caudate after 9.5 mins; type: ADME, organism-based, Caudate nucleus; conditions: in vivo
# Summary of the method: (§2)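 Baseline microPET (Concorde P4) regional brain time-activity curves in anesthetized cynomolgus monkey following injection of the [11C]-labelled tracer, with radioactivity followed over the scan.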
# Cynomolgus monkey [3] = test: Uptake in anesthetized cynomolgus monkey pons after 95.0 mins; type: ADME, organism-based; conditions: in vivo
# Summary of the method: (§3)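 Baseline microPET (Concorde P4) scan in anesthetized cynomolgus monkeys after injection of the carbon-11 labeled tracer, with no chase drug. Regional brain time-activity curves were followed over the scan. Tracer radiochemical purity and specific activity were determined by analytical HPLC at the time of injection.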
# Cynomolgus monkey [4] = test: Uptake in anesthetized cynomolgus monkey midbrain after 27.5 mins; type: ADME, organism-based; conditions: in vivo; summary of the method: as §1
# Cynomolgus monkey [5] = test: Uptake in anesthetized cynomolgus monkey putamen after 9.5 mins; type: ADME, organism-based; conditions: in vivo; summary of the method: as §3
# Cynomolgus monkey [6] = test: Uptake in anesthetized cynomolgus monkey thalamus after 55.0 mins; type: ADME, organism-based; conditions: in vivo; summary of the method: as §3
# Cynomolgus monkey [7] = test: Ratio of uptake in pons to cerebellum of anesthetized cynomolgus monkey after 85 mins; type: ADME, organism-based; conditions: in vivo
# Summary of the method: (§4)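 Baseline microPET (Concorde P4) in anesthetized cynomolgus monkey after injection of the [11C]-labelled tracer. Regional time-activity curves were taken, and each region's uptake was divided by cerebellum uptake (low-SERT reference) at 65, 85 and 105 min postinjection.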
# Cynomolgus monkey [8] = test: Uptake in anesthetized cynomolgus monkey occipital after 15.5 mins; type: ADME, organism-based, Macaca mulatta, Occipital cortex; conditions: rhesus monkey, in vivo; summary of the method: as §1
# Cynomolgus monkey [9] = test: Uptake in anesthetized cynomolgus monkey frontal after 35.0 mins; type: ADME, organism-based, Frontal cortex; conditions: in vivo; summary of the method: as §1
# Cynomolgus monkey [10] = test: Ratio of uptake in occipital to cerebellum of anesthetized cynomolgus monkey after 65 mins; type: ADME, organism-based; conditions: in vivo; summary of the method: as §4
# Cynomolgus monkey [11] = test: Uptake in anesthetized cynomolgus monkey frontal after 22.5 mins; type: ADME, organism-based, Frontal cortex; conditions: in vivo, 0.375 h; summary of the method: as §1
# Cynomolgus monkey [12] = test: Uptake in anesthetized cynomolgus monkey caudate after 0.5 mins; type: ADME, organism-based, Caudate nucleus; conditions: in vivo; summary of the method: as §2
# Cynomolgus monkey [13] = test: Uptake in anesthetized cynomolgus monkey thalamus after 3.5 mins; type: ADME, organism-based; conditions: in vivo; summary of the method: as §3
# Cynomolgus monkey [14] = test: Uptake in anesthetized cynomolgus monkey putamen after 12.5 mins; type: ADME, organism-based; conditions: in vivo; summary of the method: as §3
# Cynomolgus monkey [15] = test: Uptake in anesthetized cynomolgus monkey thalamus after 65.0 mins; type: ADME, organism-based; conditions: in vivo; summary of the method: as §3
# Cynomolgus monkey [16] = test: Uptake in anesthetized cynomolgus monkey thalamus after 9.5 mins; type: ADME, organism-based; conditions: in vivo; summary of the method: as §3
# Cynomolgus monkey [17] = test: Uptake in anesthetized cynomolgus monkey putamen after 15.5 mins; type: ADME, organism-based; conditions: in vivo; summary of the method: as §3
# Cynomolgus monkey [18] = test: Uptake in anesthetized cynomolgus monkey medulla after 1.5 mins; type: ADME, organism-based, Medulla of organ; conditions: in vivo, 0.025 h; summary of the method: as §1
# Cynomolgus monkey [19] = test: Uptake in anesthetized cynomolgus monkey medulla after 35.0 mins; type: ADME, organism-based, Medulla of organ; conditions: in vivo; summary of the method: as §1
# Cynomolgus monkey [20] = test: Uptake in anesthetized cynomolgus monkey midbrain after 6.5 mins; type: ADME, organism-based; conditions: in vivo; summary of the method: as §1
# Cynomolgus monkey [21] = test: Uptake in anesthetized cynomolgus monkey putamen after 75.0 mins; type: ADME, organism-based; conditions: in vivo, 1.25 h; summary of the method: as §3
# Cynomolgus monkey [22] = test: Uptake in anesthetized cynomolgus monkey putamen after 6.5 mins; type: ADME, organism-based; conditions: in vivo; summary of the method: as §3
# Cynomolgus monkey [23] = test: Ratio of uptake in pons to cerebellum of anesthetized cynomolgus monkey after 105 mins; type: ADME, organism-based; conditions: in vivo, 1.75 h; summary of the method: as §4
# Cynomolgus monkey [24] = test: Uptake in anesthetized cynomolgus monkey pons after 15.5 mins; type: ADME, organism-based; conditions: in vivo; summary of the method: as §3
# Cynomolgus monkey [25] = test: Uptake in anesthetized cynomolgus monkey thalamus after 45.0 mins; type: ADME, organism-based; conditions: in vivo, 0.75 h; summary of the method: as §3
# Cynomolgus monkey [26] = test: Uptake in anesthetized cynomolgus monkey medulla after 9.5 mins; type: ADME, organism-based, Medulla of organ; conditions: in vivo; summary of the method: as §1
# Cynomolgus monkey [27] = test: Ratio of uptake in frontal to cerebellum of anesthetized cynomolgus monkey after 65 mins; type: ADME, organism-based; conditions: in vivo; summary of the method: as §4
# Cynomolgus monkey [28] = test: Uptake in anesthetized cynomolgus monkey cerebellum after 115.0 mins; type: ADME, organism-based; conditions: in vivo; summary of the method: as §2
# Cynomolgus monkey [29] = test: Uptake in anesthetized cynomolgus monkey frontal after 45.0 mins; type: ADME, organism-based, Frontal cortex; conditions: in vivo, 0.75 h; summary of the method: as §1
# Cynomolgus monkey [30] = test: Uptake in anesthetized cynomolgus monkey pons after 27.5 mins; type: ADME, organism-based; conditions: in vivo; summary of the method: as §3
# Cynomolgus monkey [31] = test: Uptake in anesthetized cynomolgus monkey cerebellum after 95.0 mins; type: ADME, organism-based; conditions: in vivo; summary of the method: as §2
# Cynomolgus monkey [32] = test: Uptake in anesthetized cynomolgus monkey caudate after 2.5 mins; type: ADME, organism-based, Caudate nucleus; conditions: in vivo; summary of the method: as §2
# Cynomolgus monkey [33] = test: Uptake in anesthetized cynomolgus monkey medulla after 22.5 mins; type: ADME, organism-based, Medulla of organ; conditions: in vivo, 0.375 h; summary of the method: as §1
# Cynomolgus monkey [34] = test: Uptake in anesthetized cynomolgus monkey occipital after 85.0 mins; type: ADME, organism-based, Macaca mulatta, Occipital cortex; conditions: rhesus monkey, in vivo; summary of the method: as §1
# Cynomolgus monkey [35] = test: Ratio of uptake in frontal to cerebellum of anesthetized cynomolgus monkey after 105 mins; type: ADME, organism-based; conditions: in vivo, 1.75 h; summary of the method: as §4
smiles,measurement,setting,value
[11CH3]OC(=O)[C@@H]1C2CCC(C[C@@H]1c1cccc(/C=C/Br)c1)N2 (stereo not given in full),Drug uptake,Cynomolgus monkey [1],3.8
same,Drug uptake,Cynomolgus monkey [2],4.35
same,Drug uptake,Cynomolgus monkey [3],8.08
same,Drug uptake,Cynomolgus monkey [4],7.01
same,Drug uptake,Cynomolgus monkey [5],5.41
same,Drug uptake,Cynomolgus monkey [6],6.4
same,Ratio,Cynomolgus monkey [7],1.6
same,Drug uptake,Cynomolgus monkey [8],4.55
same,Drug uptake,Cynomolgus monkey [9],3.7
same,Ratio,Cynomolgus monkey [10],0.8
same,Drug uptake,Cynomolgus monkey [11],3.47
same,Drug uptake,Cynomolgus monkey [12],0.01
same,Drug uptake,Cynomolgus monkey [13],1.54
same,Drug uptake,Cynomolgus monkey [14],5.62
same,Drug uptake,Cynomolgus monkey [15],6.39
same,Drug uptake,Cynomolgus monkey [16],4.3
same,Drug uptake,Cynomolgus monkey [17],6.07
same,Drug uptake,Cynomolgus monkey [18],0.4
same,Drug uptake,Cynomolgus monkey [19],7.19
same,Drug uptake,Cynomolgus monkey [20],4.84
same,Drug uptake,Cynomolgus monkey [21],7.45
same,Drug uptake,Cynomolgus monkey [22],4.44
same,Ratio,Cynomolgus monkey [23],1.8
same,Drug uptake,Cynomolgus monkey [24],5.76
same,Drug uptake,Cynomolgus monkey [25],6.07
same,Drug uptake,Cynomolgus monkey [26],5.99
same,Ratio,Cynomolgus monkey [27],1
same,Drug uptake,Cynomolgus monkey [28],3.76
same,Drug uptake,Cynomolgus monkey [29],3.76
same,Drug uptake,Cynomolgus monkey [30],6.51
same,Drug uptake,Cynomolgus monkey [31],4.09
same,Drug uptake,Cynomolgus monkey [32],0.73
same,Drug uptake,Cynomolgus monkey [33],6.96
same,Drug uptake,Cynomolgus monkey [34],5.21
same,Ratio,Cynomolgus monkey [35],1.2
